# In article PMC8295177 (Cancer discovery, 2021):
# Where “and” joins values, the source holds several entries; their conditions need not be identical. Identical values can stand only once.
# Columns and labels:
# [1] = tested on: patients with advanced NSCLC refractory to standard therapies; test: Phase 1 dose-escalation study; assay type: in vivo
# [2] = tested on: patients treated with mobocertinib 160 mg daily; test: Safety and tolerability; assay type: in vivo, human; conditions: for Treatment-related TEAE Anemia, Any Grade / Treatment-related TEAE Anemia, Grade ≥3 / Treatment-related TEAE Decreased appetite, Any Grade / Treatment-related TEAE Decreased appetite, Grade ≥3 / Treatment-related TEAE Dermatitis acneiform, Any Grade / Treatment-related TEAE Dermatitis acneiform, Grade ≥3 / Treatment-related TEAE Diarrhea, Any Grade / Treatment-related TEAE Diarrhea, Grade ≥3 / Treatment-related TEAE Dry skin, Any Grade / Treatment-related TEAE Dry skin, Grade ≥3 / Treatment-related TEAE Dyspepsia, Any Grade / Treatment-related TEAE Dyspepsia, Grade ≥3 / Treatment-related TEAE Fatigue, Any Grade / Treatment-related TEAE Fatigue, Grade ≥3 / Treatment-related TEAE GERD, Any Grade / Treatment-related TEAE GERD, Grade ≥3 / Treatment-related TEAE Increased lipase, Any Grade / Treatment-related TEAE Increased lipase, Grade ≥3 / Treatment-related TEAE Nausea, Any Grade / Treatment-related TEAE Nausea, Grade ≥3 / Treatment-related TEAE Paronychia, Any Grade / Treatment-related TEAE Paronychia, Grade ≥3 / Treatment-related TEAE Pruritus, Any Grade / Treatment-related TEAE Pruritus, Grade ≥3 / Treatment-related TEAE Rash maculo-papular, Any Grade / Treatment-related TEAE Rash maculo-papular, Grade ≥3 / Treatment-related TEAE Rash, Any Grade / Treatment-related TEAE Rash, Grade ≥3 / Treatment-related TEAE Stomatitis, Any Grade / Treatment-related TEAE Stomatitis, Grade ≥3 / Treatment-related TEAE Vomiting, Any Grade / Treatment-related TEAE Vomiting, Grade ≥3: number (%) of patients
# Summary of the method: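 Safety pooled phase 1 and phase 2 patients who received at least one dose at an initial 160 mg daily, given orally in continuous 28-day cycles. Treatment-related TEAEs were tallied at any grade and at grade ≥3. The EGFRex20ins NSCLC subgroup came from dose escalation plus expansion cohort 1. Grade 3–4 toxicity led to withholding the drug, with up to two dose reductions allowed.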
# [3] = tested on: previously treated NSCLC with EGFRex20ins mutations; test: Investigator-assessed antitumor activity; assay type: in vivo, human; conditions: for Best confirmed response: Stable disease: observed ≥6 weeks after first dose
# [4] = Plasma pharmacokinetics of mobocertinib in dose-escalation patients; assay type: in vivo, human; conditions: oral
# Summary of the method: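 Patients with NSCLC took oral capsules once daily in continuous 28-day cycles. Plasma was sampled at prespecified times after the first dose (Cycle 1, Day 1) and at steady state (Cycle 2, Day 1). Drug and active metabolites were quantified by validated LC-MS. Tmax, Cmax and AUC0–24 came from noncompartmental analysis. Effective half-life was derived from accumulation as a geometric mean.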
# [5] = 28 patients with EGFRex20ins mutations treated at 160 mg daily
# [6] = 136 patients treated at 160 mg daily
# [7] = all patients treated at 160 mg daily (n=136)
# [8] = patients with EGFRex20ins treated at 160 mg daily (n=28)
# [9] = 80 mg total daily dose (n=9), includes 80 mg daily and 40 mg twice daily
structure (smiles),measurement,setting,value
C=CC(=O)Nc1cc(Nc2ncc(C(=O)OC(C)C)c(-c3cn(C)c4ccccc34)n2)c(OC)cc1N(C)CCN(C)C [mobocertinib],recommended phase 2 dose (RP2D),"[1]; human, in vivo, po, 28 days",160 mg daily
same,maximum tolerated dose (MTD),"[1]; oral, 28-day cycles, dose escalation 5-180 mg daily",160 mg daily
same,patients with AEs leading to discontinuation,[2]; [5],25%
same,patients with AEs requiring dose interruption,[2]; [5],57%
same,patients with AEs requiring dose reduction,[2]; [5],18%
same,patients who experienced a treatment-emergent adverse event (TEAE),[2]; [6],99%
same,patients with TEAEs considered related to mobocertinib treatment,[2]; [6],96%
same,patients with TEAEs requiring discontinuation,[2]; [6],16%
same,patients with TEAEs requiring dose interruption,[2]; [6],54%
same,patients with TEAEs requiring dose reduction,[2]; [6],17%
same,patients with grade 3 or higher treatment-related TEAEs,[2]; [6],40%
same,patients with serious treatment-related TEAEs,[2]; [6],13%
same,"serious treatment-related TEAE diarrhea, patients",[2]; [6],4%
same,"serious treatment-related TEAE vomiting, patients",[2]; [6],4%
same,"treatment-related diarrhea, any grade, patients",[2]; [6],83%
same,"treatment-related diarrhea, grade ≥3, patients",[2]; [6],21%
same,"treatment-related nausea, any grade, patients",[2]; [6],43%
same,"treatment-related rash, any grade, patients",[2]; [6],33%
same,"treatment-related vomiting, any grade, patients",[2]; [6],26%
same,"diarrhea leading to discontinuation, patients",[2]; 136 patients treated at 160 mg daily (7/136),5%
same,"Treatment-related TEAE Anemia, Any Grade",[2]; [7],19 (14)
same,"Treatment-related TEAE Anemia, Grade ≥3",[2]; [7],3 (2)
same,"Treatment-related TEAE Decreased appetite, Any Grade",[2]; [7],29 (21)
same,"Treatment-related TEAE Decreased appetite, Grade ≥3",[2]; [7],1 (1)
same,"Treatment-related TEAE Dermatitis acneiform, Any Grade",[2]; [7],19 (14)
same,"Treatment-related TEAE Dermatitis acneiform, Grade ≥3",[2]; [7],1 (1)
same,"Treatment-related TEAE Diarrhea, Any Grade",[2]; [7],113 (83)
same,"Treatment-related TEAE Diarrhea, Grade ≥3",[2]; [7],28 (21)
same,"Treatment-related TEAE Dry skin, Any Grade",[2]; [7],30 (22)
same,"Treatment-related TEAE Dry skin, Grade ≥3",[2]; [7],0
same,"Treatment-related TEAE Dyspepsia, Any Grade",[2]; [7],16 (12)
same,"Treatment-related TEAE Dyspepsia, Grade ≥3",[2]; [7],0
same,"Treatment-related TEAE Fatigue, Any Grade",[2]; [7],28 (21)
same,"Treatment-related TEAE Fatigue, Grade ≥3",[2]; [7],2 (1)
same,"Treatment-related TEAE GERD, Any Grade",[2]; [7],17 (13)
same,"Treatment-related TEAE GERD, Grade ≥3",[2]; [7],0
same,"Treatment-related TEAE Increased lipase, Any Grade",[2]; [7],15 (11)
same,"Treatment-related TEAE Increased lipase, Grade ≥3",[2]; [7],7 (5)
same,"Treatment-related TEAE Nausea, Any Grade",[2]; [7],58 (43)
same,"Treatment-related TEAE Nausea, Grade ≥3",[2]; [7],5 (4)
same,"Treatment-related TEAE Paronychia, Any Grade",[2]; [7],22 (16)
same,"Treatment-related TEAE Paronychia, Grade ≥3",[2]; [7],0
same,"Treatment-related TEAE Pruritus, Any Grade",[2]; [7],14 (10)
same,"Treatment-related TEAE Pruritus, Grade ≥3",[2]; [7],0
same,"Treatment-related TEAE Rash maculo-papular, Any Grade",[2]; [7],22 (16)
same,"Treatment-related TEAE Rash maculo-papular, Grade ≥3",[2]; [7],1 (1)
same,"Treatment-related TEAE Rash, Any Grade",[2]; [7],45 (33)
same,"Treatment-related TEAE Rash, Grade ≥3",[2]; [7],1 (1)
same,"Treatment-related TEAE Stomatitis, Any Grade",[2]; [7],28 (21)
same,"Treatment-related TEAE Stomatitis, Grade ≥3",[2]; [7],5 (4)
same,"Treatment-related TEAE Vomiting, Any Grade",[2]; [7],36 (26)
same,"Treatment-related TEAE Vomiting, Grade ≥3",[2]; [7],5 (4)
same,"Treatment-related TEAE Anemia, Any Grade",[2]; [8],5 (18)
same,"Treatment-related TEAE Anemia, Grade ≥3",[2]; [8],0
same,"Treatment-related TEAE Decreased appetite, Any Grade",[2]; [8],11 (39)
same,"Treatment-related TEAE Decreased appetite, Grade ≥3",[2]; [8],0
same,"Treatment-related TEAE Dermatitis acneiform, Any Grade",[2]; [8],5 (18)
same,"Treatment-related TEAE Dermatitis acneiform, Grade ≥3",[2]; [8],0
same,"Treatment-related TEAE Diarrhea, Any Grade",[2]; [8],23 (82)
same,"Treatment-related TEAE Diarrhea, Grade ≥3",[2]; [8],9 (32)
same,"Treatment-related TEAE Dry skin, Any Grade",[2]; [8],5 (18)
same,"Treatment-related TEAE Dry skin, Grade ≥3",[2]; [8],0
same,"Treatment-related TEAE Dyspepsia, Any Grade",[2]; [8],6 (21)
same,"Treatment-related TEAE Dyspepsia, Grade ≥3",[2]; [8],0
same,"Treatment-related TEAE Fatigue, Any Grade",[2]; [8],4 (14)
same,"Treatment-related TEAE Fatigue, Grade ≥3",[2]; [8],1 (4)
same,"Treatment-related TEAE GERD, Any Grade",[2]; [8],3 (11)
same,"Treatment-related TEAE GERD, Grade ≥3",[2]; [8],0
same,"Treatment-related TEAE Increased lipase, Any Grade",[2]; [8],7 (25)
same,"Treatment-related TEAE Increased lipase, Grade ≥3",[2]; [8],2 (7)
same,"Treatment-related TEAE Nausea, Any Grade",[2]; [8],11 (39)
same,"Treatment-related TEAE Nausea, Grade ≥3",[2]; [8],3 (11)
same,"Treatment-related TEAE Paronychia, Any Grade",[2]; [8],8 (29)
same,"Treatment-related TEAE Paronychia, Grade ≥3",[2]; [8],0
same,"Treatment-related TEAE Pruritus, Any Grade",[2]; [8],5 (18)
same,"Treatment-related TEAE Pruritus, Grade ≥3",[2]; [8],0
same,"Treatment-related TEAE Rash maculo-papular, Any Grade",[2]; [8],7 (25)
same,"Treatment-related TEAE Rash maculo-papular, Grade ≥3",[2]; [8],1 (4)
same,"Treatment-related TEAE Rash, Any Grade",[2]; [8],13 (46)
same,"Treatment-related TEAE Rash, Grade ≥3",[2]; [8],0
same,"Treatment-related TEAE Stomatitis, Any Grade",[2]; [8],6 (21)
same,"Treatment-related TEAE Stomatitis, Grade ≥3",[2]; [8],2 (7)
same,"Treatment-related TEAE Vomiting, Any Grade",[2]; [8],10 (36)
same,"Treatment-related TEAE Vomiting, Grade ≥3",[2]; [8],2 (7)
same,Best confirmed response: Not evaluated,[3]; 80 mg total daily dose (n=9),0 n (%)
same,Best confirmed response: Progressive disease,[3]; 80 mg total daily dose (n=9),1 (11) n (%)
same,Best confirmed response: Complete response,[3]; [9],1 (11) n (%)
same,Best confirmed response: Partial response,[3]; [9],1 (11) n (%)
same,Best confirmed response: Stable disease,[3]; 80 mg total daily dose (n=9),6 (67) n (%)
same,confirmed ORR,[3]; 120 mg daily (4/21),19%
same,Best confirmed response: Complete response,[3]; 120 mg daily (n=21),1 (5) n (%)
same,Best confirmed response: Not evaluated,[3]; 120 mg daily (n=21),3 (14) n (%)
same,Best confirmed response: Partial response,[3]; 120 mg daily (n=21),3 (14) n (%)
same,Best confirmed response: Progressive disease,[3]; 120 mg daily (n=21),3 (14) n (%)
same,Best confirmed response: Stable disease,[3]; 120 mg daily (n=21),11 (52) n (%)
same,investigator-assessed confirmed ORR,[3]; 160 mg daily (12/28; 95% CI 24–63%),43%
same,disease control rate,[3]; 160 mg daily (24/28; 95% CI 67–96%),86%
same,Best confirmed response: Complete response,[3]; 160 mg daily (n=28),0 n (%)
same,Best confirmed response: Not evaluated,[3]; 160 mg daily (n=28),2 (7) n (%)
same,Best confirmed response: Partial response,[3]; 160 mg daily (n=28),12 (43) n (%)
same,Best confirmed response: Progressive disease,[3]; 160 mg daily (n=28),2 (7) n (%)
same,Best confirmed response: Stable disease,[3]; 160 mg daily (n=28),12 (43) n (%)
same,median PFS,"[3]; 160 mg daily, 28 EGFRex20ins patients (95% CI 4.4–15.6)",7.3 months and 7 months
same,median duration of response in confirmed responders,"[3]; 160 mg daily, 28 EGFRex20ins patients (95% CI 5.0–not reached)",14 months and 13.9 months
same,12-month event-free rate (PFS),"[3]; 160 mg daily, 28 EGFRex20ins patients (95% CI 16–53%)",34%
same,investigator-assessed confirmed ORR,"[3]; 160 mg daily, patients with baseline brain metastases (3/12; 95% CI 5–57%)",25%
same,median investigator-assessed PFS,"[3]; 160 mg daily, patients with baseline brain metastases (95% CI 1.8–15.9)",3.7 months
same,12-month event-free rate (PFS),"[3]; 160 mg daily, patients with baseline brain metastases (95% CI 3–52%)",23%
same,investigator-assessed confirmed ORR,"[3]; 160 mg daily, patients without baseline brain metastases (9/16; 95% CI 30–80%)",56%
same,median duration of response in confirmed responders,"[3]; 160 mg daily, patients without baseline brain metastases (95% CI 5.0–16.6)",13.8 months
same,12-month event-free rate (PFS),"[3]; 160 mg daily, patients without baseline brain metastases (95% CI 18–66%)",43%
same,confirmed ORR,[3]; 5–40 mg daily (0/12),0%
same,Best confirmed response: Complete response,[3]; 5–40 mg daily (n=12),0 n (%)
same,Best confirmed response: Not evaluated,[3]; 5–40 mg daily (n=12),2 (17) n (%)
same,Best confirmed response: Partial response,[3]; 5–40 mg daily (n=12),0 n (%)
same,Best confirmed response: Progressive disease,[3]; 5–40 mg daily (n=12),7 (58) n (%)
same,confirmed ORR,[3]; 5–40 mg daily (n=12),0 [0–26] n (%) [95% CI]
same,Best confirmed response: Stable disease,[3]; 5–40 mg daily (n=12),3 (25) n (%)
same,confirmed ORR,[3]; 80-mg total daily dose (2/9),22%
same,half-life,"[4]; human, plasma",11 to 17 h
same,exposure (AUC0–24) dose dependence,[4]; dose range 5 mg to 180 mg daily,approximately dose-proportional
